As usually defined, the viability is a read-out of living cells in per cent, often relative to untreated cells. Broadly, the inhibition is the change of the read-out against control, counted positive when it falls.

The nature of assay [1]: reducers of endogenous Her2 protein level, primary screen, SKBR3 breast tumor cells, AlphaScreen, ATP viability (AID 461;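 active = Her2 level under about 52% in both replicate screens, with viability over 70% of control, limit read from the data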;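 as to Her2 level: lower value means less Her2 protein in the cells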;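 as to viability: percent of carrier control wells set as 100% viability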). The conditions noted are these: 18-24 h, measured here: SKBR3 viability, ATP luminescence, at 10 µM. For orientation: Bead proximity is the source of the signal in Alpha formats.
The target of assay [2] is Receptor tyrosine-protein kinase erbB-2 (Homo sapiens) (UniProt P04626). Described as above. The conditions noted are these: 18-24 h, at 10 µM, stronger effect = lower value.
Assay [3] is described as follows: SK-BR-3 cell growth inhibitors, pilot screen, 24 h, human (AID 572;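 active = viability at or below 10% of carrier control in both of two separate runs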;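 also: compound exposure lasted between 18 and 24 h rather than exactly 24 h; 100% = carrier-treated control wells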). Conditions: SK-BR-3 viability, CellTiter-Glo luminescence, at 10 µM, stronger effect = lower value. Background: Cellular ATP, detected with luciferase, serves as a proxy for viable cell number.
The nature of assay [4]: HUVEC growth inhibition – cell-based, human, primary screen (AID 575;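 active = viability at or below 30% in both replicate assays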;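 also: 100% = median of untreated cell wells with 0.1% DMSO on each plate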). The conditions noted are these: HUVEC proliferation, CellTiter-Glo luminescence, 72 h; at 10 µM; stronger effect = lower value. The method, boiled down:
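Assay system: primary human umbilical vein endothelial cells / Buffer or medium: endothelial basal medium with 2% FBS plus growth supplements / Compound dosing: one dose, 10 µM final, 0.1% DMSO / Timing: 72 h treatment at 37 °C / Signal: CTG luminescence / Benchmarks: 32 DMSO-only cell-control wells (high), 32 MePR drug-control wells (low) per plate / Plate: collagen-coated 384-well format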

Assay [5] in a line: growth inhibitors of H69AR lung tumor, primary screen, human, duplicate replicates (AID 580;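 active = viability at or under a set limit in both replicates, limit being median viability minus 3 SD, cut at about 48% in these data, passing the limit was not always enough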;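 also: 100% = mean luminescence of untreated wells and 0% = no signal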). Conditions: H69AR lung tumor cells viability, ATP luminescence, 72 h; at 10 µM; stronger effect = lower value.
Assay [6] in a line: reversal of MRP1-mediated doxorubicin resistance, pilot screen, H69AR cells, doxorubicin co-treatment (AID 601). Conditions: CellTiter-Glo, 72 h, at 10 µM; for differential viability (reversal): stronger effect = higher value.
The nature of assay [7]: 384-well plate pilot, post-Golgi transport modulator project, inhibition of yeast transport mutant growth (AID 636; in the data active = inhibition above about 31%). Conditions: absorbance 615 nm, about 18 h, stronger effect = higher value.
A short description of assay [8]: growth suppression of yeast trafficking mutant, preliminary HTS, modulators of trafficking downstream of Golgi apparatus project, 1536-format plate, OD 615 nm (AID 637; in the data active = inhibition above about 30%). Conditions: yeast transport mutant growth, absorbance 615 nm, 18 h; stronger effect = higher value.
The mark [9] stands for this setting: H69AR cells + 2 uM doxorubicin, measured here: viability with 2 uM doxorubicin, stronger effect = lower value.
The mark [10] stands for this setting: H69AR cells, compound alone cytotoxicity.

Active and inactive are the calls of the source.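 The calls were made as follows, unless noted: active = viability loss from added drug above about 55%, and viability with drug at most 40%, in both replicates (limit read from the data, passing the limit was not always enough); inconclusive = both conditions met in only one replicate; inactive = neither replicate meets both conditions.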

Chain of Receptor tyrosine-protein kinase erbB-2 (Homo sapiens) (P04626 whole entry, looked up): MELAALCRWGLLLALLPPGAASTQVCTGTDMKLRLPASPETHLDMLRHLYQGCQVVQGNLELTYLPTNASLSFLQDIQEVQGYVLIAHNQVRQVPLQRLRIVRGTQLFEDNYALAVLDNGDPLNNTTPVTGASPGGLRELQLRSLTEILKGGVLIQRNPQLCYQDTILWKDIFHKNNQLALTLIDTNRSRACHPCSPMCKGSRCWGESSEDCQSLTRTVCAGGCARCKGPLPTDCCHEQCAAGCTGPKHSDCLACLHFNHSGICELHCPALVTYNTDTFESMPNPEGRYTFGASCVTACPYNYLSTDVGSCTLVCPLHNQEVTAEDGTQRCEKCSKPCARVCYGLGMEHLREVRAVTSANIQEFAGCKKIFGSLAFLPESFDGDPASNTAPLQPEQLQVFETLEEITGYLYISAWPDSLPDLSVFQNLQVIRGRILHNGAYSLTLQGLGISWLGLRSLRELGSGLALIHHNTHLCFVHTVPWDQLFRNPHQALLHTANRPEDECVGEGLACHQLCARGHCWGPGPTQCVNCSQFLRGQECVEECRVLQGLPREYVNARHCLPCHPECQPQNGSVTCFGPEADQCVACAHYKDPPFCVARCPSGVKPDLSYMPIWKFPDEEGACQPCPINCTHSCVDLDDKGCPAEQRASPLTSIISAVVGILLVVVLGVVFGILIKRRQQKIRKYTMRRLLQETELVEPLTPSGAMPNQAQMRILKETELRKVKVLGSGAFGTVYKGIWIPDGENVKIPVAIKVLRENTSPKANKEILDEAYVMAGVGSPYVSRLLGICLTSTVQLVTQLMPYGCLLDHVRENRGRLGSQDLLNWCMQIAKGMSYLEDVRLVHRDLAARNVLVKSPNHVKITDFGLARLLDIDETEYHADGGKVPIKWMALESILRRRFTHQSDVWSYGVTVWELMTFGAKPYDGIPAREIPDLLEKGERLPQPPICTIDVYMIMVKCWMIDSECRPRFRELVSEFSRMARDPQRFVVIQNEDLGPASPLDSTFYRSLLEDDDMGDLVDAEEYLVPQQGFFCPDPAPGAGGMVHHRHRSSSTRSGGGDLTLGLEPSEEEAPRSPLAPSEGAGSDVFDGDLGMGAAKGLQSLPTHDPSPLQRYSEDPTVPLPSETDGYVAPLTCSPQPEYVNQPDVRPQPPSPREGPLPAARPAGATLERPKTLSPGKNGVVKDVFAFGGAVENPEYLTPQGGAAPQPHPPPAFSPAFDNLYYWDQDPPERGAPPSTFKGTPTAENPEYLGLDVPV

As to `Cc1cc(C(=O)Nc2sc3c(c2C#N)CCCCC3)cs1`, the viability is 91.5% in assay [1]; 91.5% (inactive) in assay [3]; 76.6% (inactive) in assay [4]; 77.1% (inactive) in assay [5]; 81.7% in assay [6] (setting [9]); 77.1% in assay [6] (setting [10]). Besides, in assay [2], the Her2 level is 92.5% (inactive). Besides, in assay [6] (H69AR cells + 2 uM doxorubicin), the differential viability (reversal) was -4.53% (inactive). Besides, the inhibition is -3.47% (inactive) in assay [7] and -4.1% (inactive) in assay [8].
For `O=C1c2cccnc2C(O)N1Cc1ccc(F)cc1` (stereo not given), the viability in assay [1] is 104%; in assay [3], 104% (inactive); in assay [4] it was 88.8% (inactive); in assay [5], 102% (inactive); in assay [6] (setting [9]), 97.7%; in assay [6] (setting [10]), 102%. Moreover, in assay [2], the Her2 level was 88% (inactive). In addition, in assay [6] (H69AR cells + 2 uM doxorubicin), the differential viability (reversal) was 3.87% (inactive). In addition, the inhibition in assay [7] is -4.53% (inactive); in assay [8], 2.95% (inactive).
In the case of `Cc1nnc(N(C)C(=O)c2cccnc2)s1`, the viability in assay [1] was 110%; in assay [3], 110% (inactive); in assay [4] it was 93.1% (inactive); in assay [5], 88.7% (inactive); in assay [6] (setting [9]), 87.5%; in assay [6] (setting [10]), 88.7%. Besides, the Her2 level in assay [2] was 110% (inactive). Further, the differential viability (reversal) in assay [6] (H69AR cells + 2 uM doxorubicin) is 1.22% (inactive). Besides, the inhibition is 0.96% (inactive) in assay [7] and 3.33% (inactive) in assay [8].
In the case of `Cc1coc(NC(=O)CSc2nc(-c3ccncc3)cc(C(F)(F)F)c2C#N)n1`, the viability was 106% in assay [1]; 106% (inactive) in assay [3]; 79% (inactive) in assay [4]; 71.8% (inactive) in assay [5]; 70.4% in assay [6] (setting [9]); 71.8% in assay [6] (setting [10]). In addition, the Her2 level in assay [2] is 71% (inactive). Moreover, in assay [6] (H69AR cells + 2 uM doxorubicin), the differential viability (reversal) was 1.41% (inactive). Also, the inhibition was -2.5% (inactive) in assay [7] and 0.73% (inactive) in assay [8].
With `COc1ccc(-n2cnnc2SCCC#N)cc1`, the viability was 106% in assay [1]; 106% (inactive) in assay [3]; 88.3% (inactive) in assay [4]; 106% (inactive) in assay [5]; 89.5% in assay [6] (setting [9]); 106% in assay [6] (setting [10]). The Her2 level in assay [2] was 96.5% (inactive). Further, the differential viability (reversal) in assay [6] (H69AR cells + 2 uM doxorubicin) is 16.2% (inactive). For the same compound, the values for the inhibition in assay [7] and in assay [8] were -3.33% (inactive) and 3.71% (inactive), respectively.
With `CCN(CC)C(=O)c1sc2nc(-c3cccs3)cc(-c3cccs3)c2c1N`, the viability in assay [1] is 102%; in assay [3], 102% (inactive); in assay [4], 76.2% (inactive); in assay [5], 71.8% (inactive); in assay [6] (setting [9]), 84.5%; in assay [6] (setting [10]), 71.8%. Moreover, the Her2 level in assay [2] was 88.5% (inactive). Further, the differential viability (reversal) in assay [6] (H69AR cells + 2 uM doxorubicin) was -12.7% (inactive). Moreover, the inhibition in assay [7] is -4.67% (inactive); in assay [8], 21% (inactive).
For the compound `O=C1OC(N2CCN(c3ccccn3)CC2)c2ccccc21` (stereo not given), the viability in assay [1] is 94%; in assay [3], 94% (inactive); in assay [4], 105% (inactive); in assay [5], 96.8% (inactive); in assay [6] (setting [9]), 89.4%; in assay [6] (setting [10]) it was 96.8%. In assay [2], the Her2 level was 80.5% (inactive). In assay [6] (H69AR cells + 2 uM doxorubicin), the differential viability (reversal) was 7.36% (inactive). In addition, the inhibition was -4.53% (inactive) in assay [7] and 1.48% (inactive) in assay [8].
Take `CCOC(=O)N1CCN(c2cc3[nH]c(=S)[nH]c3cc2F)CC1`: the viability in assay [1] is 112%; in assay [3], 112% (inactive); in assay [4], 100% (inactive); in assay [5], 89.7% (inactive); in assay [6] (setting [9]), 96.4%; in assay [6] (setting [10]), 89.7%. Further, the Her2 level in assay [2] was 83% (inactive). Besides, in assay [6] (H69AR cells + 2 uM doxorubicin), the differential viability (reversal) is -6.7% (inactive). Also, the inhibition is -7.2% (inactive) in assay [7] and -2.58% (inactive) in assay [8].
Turning to `COc1ccc(S(=O)(=O)NC2CCCCC2)c(C)c1C`, the viability in assay [1] is 104%; in assay [3], 104% (inactive); in assay [4], 90% (inactive); in assay [5], 96.3% (inactive); in assay [6] (setting [9]) it was 87.7%; in assay [6] (setting [10]), 96.3%. The Her2 level in assay [2] is 91% (inactive). Also, the differential viability (reversal) in assay [6] (H69AR cells + 2 uM doxorubicin) was 8.58% (inactive). Moreover, the figures for the inhibition in assay [7] and in assay [8] were -2.89% (inactive) and -2.9% (inactive), respectively.
Consider `Cc1cccc(NC(=O)CC2NC3CCCCC3NC2=O)c1` (stereo not given), for which the viability in assay [1] was 99.5%; in assay [3], 99.5% (inactive); in assay [4], 96.7% (inactive); in assay [5] it was 93.6% (inactive); in assay [6] (setting [9]), 90.7%; in assay [6] (setting [10]), 93.6%. For the same compound, the Her2 level in assay [2] was 102% (inactive). In addition, in assay [6] (H69AR cells + 2 uM doxorubicin), the differential viability (reversal) is 2.89% (inactive). In addition, the results for the inhibition in assay [7] and in assay [8] were -3.42% (inactive) and -1.17% (inactive), respectively.
In the case of `CC(C)Oc1cccc(-c2cc(C(=O)N3CCN(S(C)(=O)=O)CC3)c3ccccc3n2)c1`, the viability in assay [1] is 90.5%; in assay [3], 90.5% (inactive); in assay [4], 64% (inactive); in assay [5] it was 65.7% (inactive); in assay [6] (setting [9]), 75.4%; in assay [6] (setting [10]) it was 65.7%. In assay [2], the Her2 level is 94% (inactive). Further, the differential viability (reversal) in assay [6] (H69AR cells + 2 uM doxorubicin) was -9.72% (inactive). The results for the inhibition in assay [7] and in assay [8] were -1.84% (inactive) and -6.03% (inactive), respectively.
On to `O=C(CC(CC(=O)c1ccccc1)C(=O)O)c1ccccc1`, for which the viability in assay [1] is 89%; in assay [3], 89% (inactive); in assay [4], 107% (inactive); in assay [5], 102% (inactive); in assay [6] (setting [9]), 96.5%; in assay [6] (setting [10]), 102%. The Her2 level in assay [2] was 101% (inactive). For the same compound, in assay [6] (H69AR cells + 2 uM doxorubicin), the differential viability (reversal) was 5.54% (inactive). Further, the values for the inhibition in assay [7] and in assay [8] were 3.6% (inactive) and -6.77% (inactive), respectively.
In the case of `COc1ccc(OC)c(-n2nnnc2SCC(=O)NCc2ccc3c(c2)OCO3)c1`, the viability is 98.5% in assay [1]; 98.5% (inactive) in assay [3]; 84.4% (inactive) in assay [4]; 93.9% (inactive) in assay [5]; 94.9% in assay [6] (setting [9]); 93.9% in assay [6] (setting [10]). Also, the Her2 level in assay [2] is 88% (inactive). For the same compound, the differential viability (reversal) in assay [6] (H69AR cells + 2 uM doxorubicin) was -1.01% (inactive). For the same compound, the values for the inhibition in assay [7] and in assay [8] were -5.87% (inactive) and 5.57% (inactive), respectively.
Consider `O=C(c1cccc(C(=O)N2CCN(c3ccc(F)cc3)CC2)c1)N1CCN(c2ccc(F)cc2)CC1`, for which the viability is 110% in assay [1]; 110% (inactive) in assay [3]; 74% (inactive) in assay [4]; 73.4% (inactive) in assay [5]; 49.4% in assay [6] (setting [9]); 73.4% in assay [6] (setting [10]). Further, the Her2 level in assay [2] is 102% (inactive). In assay [6] (H69AR cells + 2 uM doxorubicin), the differential viability (reversal) was 24% (inactive). In addition, the inhibition is 3.51% (inactive) in assay [7] and 2.95% (inactive) in assay [8].
In the case of `CCN1CCN(CCNC(=O)c2cn(C(C)c3ccccc3F)nn2)CC1` (stereo not given), the viability in assay [1] was 122%; in assay [3], 122% (inactive); in assay [4] it was 82.3% (inactive); in assay [5], 96.4% (inactive); in assay [6] (setting [9]) it was 87.8%; in assay [6] (setting [10]), 96.4%. Also, in assay [2], the Her2 level was 98.5% (inactive). Further, the differential viability (reversal) in assay [6] (H69AR cells + 2 uM doxorubicin) is 8.63% (inactive). Further, the inhibition in assay [7] was -2.73% (inactive); in assay [8] it was -4.6% (inactive).
Consider `Cc1ccc2c(c1)c1c3n2CC(=C2C(=O)OC(C)(C)OC2=O)NC3CCC1` (stereo not given), for which the viability is 103% in assay [1]; 103% (inactive) in assay [3]; 73.1% (inactive) in assay [4]; 94.6% (inactive) in assay [5]; 85.3% in assay [6] (setting [9]); 94.6% in assay [6] (setting [10]). In addition, the Her2 level in assay [2] was 73% (inactive). Besides, the differential viability (reversal) in assay [6] (H69AR cells + 2 uM doxorubicin) was 9.35% (inactive). The inhibition in assay [7] is -4.67% (inactive); in assay [8] it was -4.59% (inactive).

(Values after PubChem BioAssay.)
